Source: PubChem (several laboratories)
Dynein cargo inh: inhibitors of GR-EGFP nuclear translocation, primary screen, dynein cargo transport inhibitor project, imaging, high-content, 3617.4 mouse cells; z-score, hits read low; AID 1381, 2008; test concentration mostly 20 µM; stimulated with dexamethasone, 1 µM; hits give low values; 0.47% of 220,000 active;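 active means plate z-score of nuclear minus cytoplasmic receptor signal below a set negative limit, without overly bright fluorescence or cell loss, cut at about -3.5 in these data, passing the limit was not always enough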;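 further: z-score of nuclear minus cytoplasmic ring GR-EGFP intensity difference per well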
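Buffer or medium: tet-free, stripped-serum medium; reagent: dexamethasone at 1.0 µM final, 30 min; incubation: 48 h induction, 1 h compound, 30 min dex at 37 °C; measured by: formaldehyde fixation, Hoechst nuclear stain, 10x automated fluorescence imaging; read-out: nuclear-to-cytoplasmic GR-EGFP distribution per well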
MT stabilize HCS: microtubule stabilizers in HeLa cells, primary screen, imaging, high-content imaging. HeLa tubulin immunostaining HCS, 24 h; share of cells brighter than vehicle mean+2SD. % tubulin-high responders, % at 10 µM. 0.83% of 200,000 active;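 active means plate Z-score above 3 for both tubulin-high and condensed-nucleus cell shares, with cell loss under 80%, at 10 µM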;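 further: anti alpha tubulin signal scored within the nucleus-defined area of each cell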
bCat nuc transl: modulators of beta-catenin nuclear translocation, primary screen, imaging, HeLa cells, immunofluorescence, high-content; 0.3% of 190,000 active; nuclear translocation activity, % at 5 µM;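 active means nuclear translocation activity above 50% at 5 µM, with a well cell count of 50 or more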;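 further: per-cell ratio of nuclear to cytoplasmic median beta-catenin stain intensity; plate controls were DMSO negative control for no effect and GSK-3 inhibitor IX positive control for full effect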
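System: Human HeLa cells, endogenous beta-catenin | Compound dosing: 5 µM primary, 0.02–20 µM confirmation | Timing: 24 h compound exposure at 37°C, 5% CO2 | Measured by: Fluorescence imaging of beta-catenin antibody stain plus DAPI | Read-out basis: % activation of per-cell nuclear versus cytoplasmic median beta-catenin signal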
L major viab: Leishmania major promastigote growth inhibition, primary screen. AID 1063, 2008. 9% of 200,000 active. Leishmania major promastigotes, resazurin fluorescence viability. inhibition, % at 10 µM; in the data active means inhibition above about 50%;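 further: promastigotes grown with compound for 44 hours at 28 °C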
Autophagy HCS: autophagy modulators in MEF cells, primary screen, imaging, high-content, MEF GFP-LC3; MEF GFP-LC3 puncta imaging; test concentration mostly 10 µM; calls only at 10 µM (by protocol); 0.98% of 190,000 active; AID 463193, 2010;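 active means percentage of spot-positive cells more than 3 SD above its plate mean, without a fluorescence outlier flag or 80% toxicity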;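 further: spot-positive cell cutoff set from DMSO-treated cells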
CHOP inh: inhibitors of CHOP promoter induction, primary screen, cell-based, unfolded protein response, luciferase reporter. inhibition, % at 10 µM. 3.8% of 220,000 active. CHO-K1 CHOP-promoter luciferase, tunicamycin-induced, 15-18 h;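 active means compounds that reduced the stress-induced luciferase reporter signal by more than about 70% of percent inhibition, limit read from the data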;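 further: 0% = tunicamycin plus vehicle and 100% = wells without tunicamycin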
The depositor's hits bear a star; i = inactive; / = no result given; + = active, no number. Only some compounds are listed: those with a hit (about 12% of all), similar ones and a draw of the others.

SMILES	Dynein cargo inh	MT stabilize HCS	bCat nuc transl	L major viab	Autophagy HCS	CHOP inh
N#C/C(=C\c1cccc2ccccc12)c1nn(-c2ccccc2)c(N)c1C#N	0.49	5	/	32	i	/
Cn1cccc1/C=C1\SC(=Nc2cccc(O)c2)NC1=O	-0.36	/	1	/	/	-18
CN1/C(=C/C(=S)NC(=O)C2(C)CC2(Cl)Cl)C(C)(C)c2ccccc21 (centres undefined)	-0.74	3	5	51*	i	14
CCCCC(=O)Nc1ccc(NC(=O)c2cccs2)cn1	-1.2	3	/	83*	i	-11
CC1CN(S(=O)(=O)c2cccc(-c3csc(-c4ccccc4)n3)c2)CC(C)O1 (centres undefined)	1.1	2	-2	97*	i	42
C/C(=N\NC(=O)C(=O)Nc1cccc(Cl)c1C)c1ccncc1	-0.95	3	-1	69*	i	28
CCc1ccc(NC(=O)C(C)OC(=O)c2cccc(S(=O)(=O)N3CCc4ccccc4C3)c2)cc1 (centres undefined)	0.63	4	0	89*	i	28
O=c1cc(CN2CCN(c3ccccc3)CC2)nc2scc(-c3ccccc3)n12	0.77	4	-1	5	i	-7
Cc1cccc(CN2CCC(CNC(=O)CSc3cc(=O)n(C)c4cc(Cl)ccc34)CC2)c1	1.4	/	0	/	/	3
COc1ccc(C2=Nn3c(nnc3-c3ccccn3)SC2)cc1	-0.12	52*	-1	-2	i	-4
CSc1ccc(CN2CCCC(CNC(=O)c3ccc(F)cc3)C2)cc1 (centres undefined)	0.29	1	-1	84*	i	16
C/C(CC1CC(C)OC1=O)=N\NC(N)=S (centres undefined)	0.49	4	-1	-8	i	-5
Cc1ccc(/C=C2/NC(=O)N(c3ccccc3)C2=O)o1	-0.04	2	-1	0	i	8
Cc1cc(C(F)F)nn1CC(=O)NC1C(=O)N2C(C(=O)O)=C(CSc3nnnn3C)CSC12 (centres undefined)	0.5	4	0	-3	i	13
Cc1nc2ccccc2c(=O)n1CCCO	0.66	6	0	-1	i	13
C/C(=N\NC(=O)CCc1c[nH]c2ccccc12)c1ccc([N+](=O)[O-])cc1	-1.2	2	2	61*	i	-17
Cc1cc(C(=O)CSc2nc3ccccc3o2)c(C)n1CC1CCCO1 (centres undefined)	0.082	1	-2	2	i	38
CC(C)C(=O)Nc1ccc(C(=O)NNC(=S)NC(=O)c2ccccc2[N+](=O)[O-])cc1	0.58	2	0	-7	i	11
NC(=O)C1=C[C@H](C2CCCCC2)C[C@H](OCc2ccc(CO)cc2)O1	-0.044	3	-2	-5	i	-6
COc1ccccc1OCC(=O)c1[nH]c(C)c(C(C)=O)c1C	-0.33	2	/	-3	i	55
CCOC(=O)c1c(NC(=O)CSc2nc3ccccc3c(=O)n2-c2ccc(F)cc2)sc(C(C)=O)c1C	0.82	5	-2	17	i	-13
Cc1[nH]n(-c2ccccc2)c(=S)c1C=Nc1ccc([N+](=O)[O-])cc1	-0.96	2	-1	-5	i	80*
Cc1cc(NC(=O)CSc2nc(-c3ccco3)cc(C(F)(F)F)n2)n(-c2ccccc2)n1	0.089	44*	12	7	i	/
CC(O)CNc1nc2sc3c(c2c(=O)n1CCc1ccccc1)CCCCC3 (centres undefined)	0.003	5	4	22	i	91*
Cc1ccccc1OCC(O)CN1CCN(CC(O)COc2ccccc2C)CC1 (centres undefined)	0.22	3	1	63*	i	2
CCOC(=O)c1c(C)nc2sc(C(N)=O)c(N)c2c1-c1ccccc1	0.53	2	/	34	i	22
C/C(=N\NC(=O)NC1CCCCC1)C1CCCCC1	-0.85	3	1	95*	i	40
COc1ccc2nc3sc(C(=O)NCCCN4CCc5ccccc5C4)cc3cc2c1	0.31	4	-1	100*	i	8
O=C(COC(=O)/C=C/c1ccc(S(=O)(=O)N2CCOCC2)cc1)NC1CCCCCCC1	-0.16	3	0	5	i	16
